From publication PMC3447631 (Chemistry & biology, 2012)
“Also recorded” adds a separate entry of the source.

Columns and labels:
Solubility = format: physicochemical; settings: limits deliverable dose in vivo
L-type calcium channel = test: Ricerca hit profiling panel: L-type calcium channel; format: binding; settings: Ricerca panel of 41 receptors/enzymes
[1] = test system: panel of 60 human tumor cell lines; test: NCI DTP panel of 60 human tumor cell lines; format: cell-based; settings: NCI/NIH DTP screen
HNF4α gene expression [2] = test: HNF4α mRNA expression in MIN6 cells; format: cell-based, murine; settings: 5 hours
[3] = test system: endogenous insulin promoter; test: Endogenous insulin mRNA; format: cell-based, human; settings: T6PNE cells
Method in brief: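 Q-PCR of endogenous insulin mRNA in T6PNE cells after 48 h exposure to test compound across a concentration series. For fatty acids, cells got 1μM tamoxifen plus fatty acid or DMSO vehicle for 48 hours before RNA harvest. Insulin mRNA was normalized to GAPDH or 18S rRNA; mean ± SE, n=3.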

[4] = test system: primary murine hepatocytes; test: Primary murine hepatocytes in vitro; format: cell-based
Method in brief: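 Primary murine hepatocytes were exposed to DMSO or test compound (5μM) for 3 days, then fixed and stained with Oil Red O.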

HNF4α gene expression [5] = test: HNF4α mRNA expression in HepG2 cells; format: cell-based; settings: 48 hours
Method in brief: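 HNF4α mRNA in treated HepG2 cells measured by Q-PCR and normalized to 18S rRNA. Differences in expression assessed by Student's t-test.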

CYP (2C19) = CYP (2C19) (Homo sapiens, UniProt P33261); test: Ricerca hit profiling panel: CYP 2C19; format: biochemical; settings: Ricerca panel of 41 receptors/enzymes
CYP (2C19), sequence (P33261 whole entry): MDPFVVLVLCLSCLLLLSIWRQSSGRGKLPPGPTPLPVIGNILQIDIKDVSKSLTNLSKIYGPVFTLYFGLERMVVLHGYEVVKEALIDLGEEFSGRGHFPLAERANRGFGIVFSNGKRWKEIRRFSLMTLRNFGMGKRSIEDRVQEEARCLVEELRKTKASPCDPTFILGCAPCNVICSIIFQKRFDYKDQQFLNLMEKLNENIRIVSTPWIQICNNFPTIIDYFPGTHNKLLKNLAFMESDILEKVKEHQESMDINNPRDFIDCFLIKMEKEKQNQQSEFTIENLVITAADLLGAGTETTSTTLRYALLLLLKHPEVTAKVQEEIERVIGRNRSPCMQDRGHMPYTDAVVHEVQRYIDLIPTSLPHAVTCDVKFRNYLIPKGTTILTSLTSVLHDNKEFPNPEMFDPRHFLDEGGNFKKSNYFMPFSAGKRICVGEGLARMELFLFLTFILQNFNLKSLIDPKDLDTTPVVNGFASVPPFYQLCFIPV

[6] = Tolerability and VetScan liver panel blood chemistry in mice; format: in vivo
Method in brief: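 NONcNZO10/LtJ or ICR mice received vehicle (DMSO) or test compound IP once daily for 5 days. Normal-mouse groups were DMSO, 30 mg/kg/day and 10 mg/kg/day (n=4 each). Blood was drawn before sacrifice and run on a VetScan analyzer for ALP, ALT, GGT (IU/L), bile acids (μmol/L), total bilirubin, BUN, cholesterol (mg/dL) and albumin (g/dL).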

HNF4α protein = HNF4α protein and Ki67 in mouse tissues after IP injection; format: in vivo; settings: mice
Hep3B-Luc cells = test: Hep3B-Luc cytotoxicity; format: cell-based, human
Method in brief: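 Hep3B cells engineered to express luciferase from a CMV promoter, tested alongside primary hepatocytes. Viability was read as bioluminescence at 24, 48 and 72 hours after treatment. Cell division was followed by BrdU uptake, with Oil Red O fat staining.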

[7] = In vivo PK studies in mice; settings: mouse, plasma
p57Kip2 expression = test: Kip2 mRNA in T6PNE cells; format: cell-based, human
Method in brief: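 Kip2 mRNA in T6PNE cells measured by Q-PCR, normalized to 18s rRNA. Treated and DMSO vehicle cells were compared by Student's t-test.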

tumor cell lines = test: Toxicity to tumor cell lines versus cultured primary cells in vitro; format: cell-based
liver = test: Hepatic steatosis in mice; format: in vivo; settings: 10 and 30 mg/kg IP, dose-dependent
T6PNE cells = test: Acylcarnitine analysis by GC/MS of T6PNE cell extracts; format: cell-based, human
HNF4α = target: T1, HNF4α (Homo sapiens, UniProt P41235); test: DARTS assay in HepG2 cells; format: binding; settings: HepG2, 20μM, 24hr, subtilisin
T1 sequence (P41235 1-474): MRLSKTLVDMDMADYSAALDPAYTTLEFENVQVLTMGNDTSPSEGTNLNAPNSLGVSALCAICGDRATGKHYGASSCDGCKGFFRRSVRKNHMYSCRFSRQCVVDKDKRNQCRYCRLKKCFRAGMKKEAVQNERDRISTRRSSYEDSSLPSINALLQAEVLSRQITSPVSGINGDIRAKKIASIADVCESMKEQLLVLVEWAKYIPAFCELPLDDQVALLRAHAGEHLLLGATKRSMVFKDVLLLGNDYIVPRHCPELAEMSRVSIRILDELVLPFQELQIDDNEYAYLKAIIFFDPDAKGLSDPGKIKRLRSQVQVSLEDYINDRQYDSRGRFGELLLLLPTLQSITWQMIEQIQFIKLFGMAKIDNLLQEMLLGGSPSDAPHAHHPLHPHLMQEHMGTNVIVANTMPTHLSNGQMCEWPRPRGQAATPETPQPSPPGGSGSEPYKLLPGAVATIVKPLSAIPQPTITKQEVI
Method in brief: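 DARTS: HepG2 cells were treated with DMSO or test compound at 20μM for 24hr. Read-out is the ligand-induced change in HNF4α sensitivity to proteolysis.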

HNF4α DNA binding = target: T2, HNF4α DNA binding (Homo sapiens, UniProt P41235); test: HNF4α DNA binding, HNF TransAM ELISA on HepG2 nuclear extracts; format: cell-based; settings: HepG2 incubated overnight with compound
T2 sequence (P41235 1-474): T1 sequence (P41235 1-474)
Method in brief: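 HepG2 cells were incubated overnight with test compound. Nuclear protein extracts (5μg) were added to wells bearing an oligonucleotide with an HNF4α binding site. Bound HNF4α was detected with an anti-HNF4α antibody (ELISA). Mean ± SD, n=3 biological replicates; Student's t-test.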

PPARγ = format: cell-based; settings: PPRE-Luc, HeLa
Method in brief: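 HeLa cells were co-transfected with a PPRE-Luc reporter, with or without a PPARγ expression vector, then treated with test compound. Read-out was luciferase activity; mean ± SE, n=3.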

Hep3B cells = test: Hep3B-Luc orthotopic xenograft in liver of nude mice; format: in vivo; settings: 30 mg/kg IP daily or every other day
Method in brief: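 Orthotopic model: luciferase-expressing Hep3B cells were injected into the liver parenchyma of nude mice. Once tumour was established (luciferase counts doubled on 3 consecutive bioluminescent reads), mice received test compound 30 mg/kg IP daily or every other day as tolerated, or DMSO vehicle. Tumour and normal liver were harvested after 20–57 days for Oil Red O, cleaved caspase-3 immunostaining and TUNEL.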

[8] = test system: HNF4α-responsive OTC promoter; test: OTC promoter-luciferase reporter co-transfected with full length human HNF4α; format: cell-based; settings: 1μM, 48 hours
[9] = Hepatic microsomal stability; format: in vitro ADME; settings: 60-minute incubation in vitro

Cc1ccc([N+](=O)[O-])cc1S(=O)(=O)n1c(C)nc2ccccc21 [BI6015, 2-Methyl-1-(2-methyl-5-nitrophenylsulfonyl)-1H-benzo[d]imidazole]
solubility (Solubility): limited solubility
cross reactivity with L-type calcium channel (L-type calcium channel): significant cross reactivity
effect on panel of 60 human tumor cell lines [1]: Slowed growth and/or toxicity
effect on HNF4α expression in MIN6 (HNF4α gene expression [2]): strongly repressed
effect on endogenous insulin expression / insulin promoter activity [3]: potently inhibited
reduction of endogenous insulin gene expression [3]: 50 fold
toxicity in primary hepatocytes in vitro [4]: Toxicity was not observed
steatosis in primary mouse hepatocytes in vitro ([4]; 5μM, 3 days, Oil Red O): induced steatosis
effect on HNF4α expression in HepG2 (HNF4α gene expression [5]): strongly repressed
cross reactivity with CYP 2C19 (CYP (2C19)): significant cross reactivity
tolerability ([6]; IP once per day for 5 days, 30 mg/kg): well tolerated
blood chemistries, including ALT ([6]; VetScan Liver Panel): unaffected
HNF4α expression in the intestine or kidney (HNF4α protein; IP): does not change
HNF4α protein in the liver (HNF4α protein; IP): loss of HNF4α protein
number of cells expressing Ki67 in liver, intestine or kidney (HNF4α protein; versus vehicle): no difference
BrdU incorporation in Hep3B-Luc cells (Hep3B-Luc cells; after 48 hours of treatment): decreased
toxicity to Hep3B cells (Hep3B-Luc cells; bioluminescence, 24, 48 and 72 hours): markedly toxic
AUC ([7]; ip, 30 mg/kg): 26.7 ng·h/mL
half-life ([7]; other: oral gavage or intraperitoneal (IP) injection): ~1.5 h
effect on Kip2 expression (p57Kip2 expression): reduced
toxicity to tumor cell lines in vitro (tumor cell lines): toxic
hepatic steatosis in vivo (liver): marked fat accumulation (steatosis)
acetylcarnitine (T6PNE cells): concurrent increase
longer chain acylcarnitines (C18, C18:1, C16, C14) (T6PNE cells): decreased levels
effect on HNF4α protease sensitivity (DARTS) (HNF4α): induced altered HNF4α protease sensitivity
effect on HNF4α DNA binding (HNF4α DNA binding): potently repressed
activity as PPARγ agonist (PPARγ): lacked activity as a PPARγ agonist; also recorded: not to be a PPARγ agonist
apoptosis (TUNEL, cleaved caspase-3) in the normal liver (Hep3B cells): but not in the normal liver
apoptosis (TUNEL, cleaved caspase-3) within the tumor (Hep3B cells): high levels of apoptotic cells
tumor luciferase counts (Hep3B cells): some treated animals exhibited decreased luciferase counts, this did not occur in all animals
Oil Red O staining in normal liver and tumor (Hep3B cells; 20–57 days): marked induction
OTC promoter-driven luciferase expression in CV-1 cells [8]: inhibited
OTC promoter-driven luciferase expression in HepG2 cells [8]: inhibited
hepatic microsomal stability, compound remained [9]: 22%
